Measured values as given in paper PMC10234138 (Journal of Enzyme Inhibition and Medicinal Chemistry, 2023).
Several values for one entry are separate records, joined by “and”; a condition that tells them apart may be missing. Equal entries are not always repeated.

How the values were obtained:
[1] = test system: four cancer cell lines (A-549, MCF-7, Panc-1, HT-29); assay: Antiproliferative assay, average over four cancer cell lines; type: cell-based, human; details: for GI50: Homo sapiens, read-out: Antiproliferative activity, Average (GI50)
[2] = test system: Panc-1 (pancreas cancer cell line); assay: Antiproliferative assay, Panc-1; type: cell-based; details: Homo sapiens, PANC-1, read-out: Antiproliferative activity IC50 ± SEM, Panc-1
Cell viability assay = type: cell-based; details: human, MCF-10A mammary gland epithelial cells
[3] = test system: HT-29 (colon cancer cell line); assay: Antiproliferative assay, HT-29; type: cell-based; details: Homo sapiens, HT-29, read-out: Antiproliferative activity IC50 ± SEM, HT-29
[4] = test system: MCF-7 (breast cancer cell line); assay: Antiproliferative assay, MCF-7; type: cell-based; details: Homo sapiens, MCF7, read-out: Antiproliferative activity IC50 ± SEM, MCF-7
[5] = test system: A-549 (epithelial cancer cell line); assay: Antiproliferative assay, A-549; type: cell-based; details: Homo sapiens, A549, read-out: Antiproliferative activity IC50 ± SEM, A-549
EGFR^WT = EGFR^WT (Homo sapiens, UniProt P00533); assay: EGFR inhibitory assay; type: biochemical
Bax = Bax assay in Panc-1; type: cell-based, human; details: Panc-1 cells; for Bax Fold change: vs control untreated cells
Procedure, shortened: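 Bax protein in treated Panc-1 cells, read as concentration in pg/mL. Fold induction is relative to untreated Panc-1 control cells. Staurosporine serves as reference compound.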

EGFR^T790M = EGFR^T790M (Homo sapiens, UniProt P00533, T790M); assay: biochemical
Caspase-8 = Caspase-8 assay in Panc-1; type: cell-based, human; details: Panc-1 cells; for Caspase-8 Fold change: vs control untreated cells
Caspase-3 = Caspase-3 assay in Panc-1; type: cell-based, human; details: Panc-1 cells; for Caspase-3 Fold change: vs control untreated cells
Bcl-2 = Bcl-2 assay in Panc-1; type: cell-based, human; details: Panc-1 cells; for Bcl-2 Fold reduction: vs control untreated cells
[6] = antiproliferative, four cancer cell lines

Chain of EGFR^WT (P00533 669-1210): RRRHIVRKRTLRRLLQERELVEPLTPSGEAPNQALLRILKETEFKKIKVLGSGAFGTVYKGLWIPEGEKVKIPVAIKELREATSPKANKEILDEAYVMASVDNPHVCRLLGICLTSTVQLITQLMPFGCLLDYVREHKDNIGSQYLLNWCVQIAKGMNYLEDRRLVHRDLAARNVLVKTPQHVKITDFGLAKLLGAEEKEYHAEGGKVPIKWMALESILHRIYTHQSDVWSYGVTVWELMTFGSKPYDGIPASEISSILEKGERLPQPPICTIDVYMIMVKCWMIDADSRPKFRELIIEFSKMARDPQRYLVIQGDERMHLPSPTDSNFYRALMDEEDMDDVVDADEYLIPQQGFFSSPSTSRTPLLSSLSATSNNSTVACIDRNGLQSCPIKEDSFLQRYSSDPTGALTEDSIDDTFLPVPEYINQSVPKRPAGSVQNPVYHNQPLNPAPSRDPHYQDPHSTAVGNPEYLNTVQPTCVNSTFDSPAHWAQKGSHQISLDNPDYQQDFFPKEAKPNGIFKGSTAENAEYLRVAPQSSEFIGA
Chain of EGFR^T790M (P00533 25-1210 T790M): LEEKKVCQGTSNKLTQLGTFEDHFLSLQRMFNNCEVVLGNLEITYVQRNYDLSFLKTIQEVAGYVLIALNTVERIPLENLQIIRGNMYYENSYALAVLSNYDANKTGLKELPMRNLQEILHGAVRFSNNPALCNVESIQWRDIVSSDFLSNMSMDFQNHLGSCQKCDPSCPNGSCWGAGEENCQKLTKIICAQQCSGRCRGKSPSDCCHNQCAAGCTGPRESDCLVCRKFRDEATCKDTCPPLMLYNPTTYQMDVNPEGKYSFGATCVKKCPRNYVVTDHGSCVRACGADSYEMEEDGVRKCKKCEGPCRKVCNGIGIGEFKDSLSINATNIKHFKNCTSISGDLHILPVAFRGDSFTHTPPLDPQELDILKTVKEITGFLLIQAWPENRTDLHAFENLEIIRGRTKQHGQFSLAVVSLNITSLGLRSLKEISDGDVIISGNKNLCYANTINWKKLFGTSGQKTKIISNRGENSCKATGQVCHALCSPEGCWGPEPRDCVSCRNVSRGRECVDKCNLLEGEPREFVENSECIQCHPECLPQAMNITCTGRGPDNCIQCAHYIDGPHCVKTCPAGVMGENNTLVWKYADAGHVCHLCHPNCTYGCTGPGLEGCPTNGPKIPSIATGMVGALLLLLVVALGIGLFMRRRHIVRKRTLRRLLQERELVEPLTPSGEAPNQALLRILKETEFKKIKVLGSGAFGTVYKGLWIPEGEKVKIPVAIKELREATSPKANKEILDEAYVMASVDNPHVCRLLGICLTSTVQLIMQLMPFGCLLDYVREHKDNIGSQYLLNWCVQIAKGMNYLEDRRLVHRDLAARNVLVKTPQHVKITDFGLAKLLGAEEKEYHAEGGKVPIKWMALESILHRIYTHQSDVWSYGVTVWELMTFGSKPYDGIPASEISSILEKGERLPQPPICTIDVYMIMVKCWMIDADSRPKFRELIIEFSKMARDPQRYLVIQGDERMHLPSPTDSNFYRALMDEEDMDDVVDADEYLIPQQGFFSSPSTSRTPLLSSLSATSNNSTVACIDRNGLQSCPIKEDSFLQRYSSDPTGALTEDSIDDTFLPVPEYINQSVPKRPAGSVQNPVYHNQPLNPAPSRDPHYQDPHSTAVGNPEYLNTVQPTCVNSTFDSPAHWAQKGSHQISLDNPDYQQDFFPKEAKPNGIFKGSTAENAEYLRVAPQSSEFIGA

GI50 [1] [nM]	fold less potent than compound 5f (GI50) [1, 6] [fold]	IC50 [2] [nM]	IC50 [3] [nM]	IC50 [4] [nM]	IC50 [5] [nM]	IC50 (EGFR^WT) [nM]	fold more potent than compound 5b (GI50) [1, 6] [fold]	IC50 (EGFR^T790M) [nM]	Compound	viability at 96 h, 50 µM (Cell viability assay) [%]	Bax Conc (Bax)	Bax Fold change (Bax)	Caspase-8 Conc (Caspase-8) [ng/mL]	Caspase-8 Fold change (Caspase-8)	Caspase-3 Conc (Caspase-3) [pg/mL]	Bcl-2 Conc (Bcl-2) [ng/mL]	Bcl-2 Fold reduction (Bcl-2)	Bax Conc (Bax; listed as 5 g) [pg/mL]	Caspase-3 Fold change (Caspase-3)	Caspase-3 Fold change (Caspase-3; listed as 5 g)
76	2.5	73 ± 7	75 ± 8	79 ± 8	75 ± 8				CO/C=C/c1c(C(=O)NCCc2ccccc2)[nH]c2ccc(Cl)cc12 [Compound 5a, (E)-5-Chloro-3–(2-methoxyvinyl)-N-phenethyl-1H-indole-2-carboxamide]	91										
77		75 ± 7	78 ± 7	79 ± 7	76 ± 7				CO/C=C/c1c(C(=O)NCCc2ccc(N3CCCCC3)cc2)[nH]c2ccc(Cl)cc12 [Compound 5b, (E)-5-chloro-3–(2-methoxyvinyl)-N-(4-(piperidin-1-yl)phenethyl)-1H-indole-2-carboxamide]	89										
47		45 ± 5	47 ± 5	49 ± 5	45 ± 5	102 ± 7	1.6		CO/C=C/c1c(C(=O)NCCc2cccc(N3CCCCC3)c2)[nH]c2ccc(Cl)cc12 [Compound 5c, (E)-5-chloro-3–(2-methoxyvinyl)-N-(3-(piperidin-1-yl)phenethyl)-1H-indole-2-carboxamide]	87										
36		35 ± 3	38 ± 4	38 ± 3	34 ± 4	85 ± 5			CO/C=C/c1c(C(=O)NCCc2ccc(N(C)C)cc2)[nH]c2ccc(Cl)cc12 [Compound 5d, (E)-5-chloro-N-(4-(dimethylamino)phenethyl)-3-(2-methoxyvinyl)-1H-indole-2-carboxamide]	89										
70		67 ± 7	71 ± 7	73 ± 7	70 ± 7				CO/C=C/c1c(C(=O)NCCc2ccc(N3CCCC3)cc2)[nH]c2ccc(Cl)cc12 [Compound 5e, (E)-5-chloro-3-(2-methoxyvinyl)-N-(4-(pyrrolidin-1-yl)phenethyl)-1H-indole-2-carboxamide]	90										
29		27 ± 3	30 ± 3	30 ± 3	28 ± 3	68 ± 4		9.5 ± 2	CO/C=C/c1c(C(=O)NCCc2ccc(N3CCCC3C)cc2)[nH]c2ccc(Cl)cc12 (stereo not drawn) [Compound 5f, (E)-5-chloro-3-(2-methoxyvinyl)-N-(4-(2-methylpyrrolidin-1-yl)phenethyl)-1H-indole-2-carboxamide]	87	305 pg/mL and 305.50 pg/mL	37	2.10	25	560.2 ± 5.0	0.80	6			
31		30 ± 3	32 ± 3	32 ± 3	30 ± 3	74 ± 5		11.9 ± 3	CO/C=C/c1c(C(=O)NCCc2ccc(N3CCOCC3)cc2)[nH]c2ccc(Cl)cc12 [Compound 5g, (E)-5-chloro-3-(2-methoxyvinyl)-N-(4-morpholinophenethyl)-1H-indole-2-carboxamide]	89	299.40 pg/mL	36	1.97	23	542.5 ± 5.0	0.84	6	299	8.3	approximately 8
89		85 ± 9	89 ± 9	92 ± 9	89 ± 9				CO/C=C/c1c(C(=O)NC(CO)Cc2ccccc2)[nH]c2ccc(Cl)cc12 (stereo not drawn) [Compound 6a, (E)-5-chloro-N-(1-hydroxy-3-phenylpropan-2-yl)-3-(2-methoxyvinyl)-1H-indole-2-carboxamide]	86										
102		97 ± 10	104 ± 10	105 ± 10	102 ± 10				CO/C=C/c1c(C(=O)NC2c3ccccc3-c3ccccc32)[nH]c2ccc(Cl)cc12 [Compound 6b, (E)-5-chloro-N-(9H-fluoren-9-yl)-3-(2-methoxyvinyl)-1H-indole-2-carboxamide]	87										
66		62 ± 6	64 ± 6	69 ± 6	67 ± 6				CO/C=C/c1c(C(=O)NCc2ccccc2)[nH]c2ccc(Cl)cc12 [Compound 6c, (E)-N-benzyl-5-chloro-3-(2-methoxyvinyl)-1H-indole-2-carboxamide]	85										
85		81 ± 8	85 ± 8	87 ± 8	85 ± 8				CO/C=C/c1c(C(=O)N2CCN(c3ccccc3)CC2)[nH]c2ccc(Cl)cc12 [Compound 6d, (E)-(5-chloro-3–(2-methoxyvinyl)-1H-indol-2-yl)(4-phenylpiperazin-1-yl) methanone]	89										
45		43 ± 4	45 ± 5	47 ± 5	45 ± 5	98 ± 7			CO/C=C/c1c(C(=O)N2CCC(Cc3ccccc3)CC2)[nH]c2ccc(Cl)cc12 [Compound 6e, (E)-(4-benzylpiperidin-1-yl)(5-chloro-3–(2-methoxyvinyl)-1H-indol-2-yl) methanone]	91										
41		38 ± 4	42 ± 4	42 ± 4	40 ± 4	93 ± 6			CO/C=C/c1c(C(=O)NCc2nc3ccccc3[nH]2)[nH]c2ccc(Cl)cc12 [Compound 6f, (E)-N-((1H-benzo[d]imidazol-2-yl)methyl)-5-chloro-3–(2-methoxyvinyl)-1H-indole-2-carboxamide]	89										
54		51 ± 5	55 ± 5	57 ± 5	53 ± 5				O=c1c2[nH]c3ccc(Cl)cc3c2ccn1CCc1ccccc1 [Compound 7a, 6-chloro-2-phenethyl-2,9-dihydro-1H-pyrido[3,4-b]indol-1-one]	90										
57		55 ± 5	57 ± 6	59 ± 6	57 ± 6				O=c1c2[nH]c3ccc(Cl)cc3c2ccn1CCc1ccc(N2CCCCC2)cc1 [Compound 7b, 6-chloro-2–(4-(piperidin-1-yl)phenethyl)-2,9-dihydro-1H-pyrido[3,4-b]indol-1-one]	89										
33		30 ± 3	30 ± 3	40 ± 3	30 ± 3				C#Cc1cccc(Nc2ncnc3cc(OCCOC)c(OCCOC)cc23)c1 [Erlotinib, reference compound]											
									CN[C@@H]1C[C@H]2O[C@@](C)([C@@H]1OC)n1c3ccccc3c3c4c(c5c6ccccc6n2c5c31)C(=O)NC4 [Staurosporine, reference compound]		276 pg/mL and 276.20 pg/mL		1.75	21	503.2 ± 4.0	0.98	5		7.6	
